Assay outcomes deposited in PubChem BioAssay by several laboratories.
NPY2 pot ag = human NPY-Y2 potentiation or agonism, primary screen; P49146; cells expressing NPY-Y2, potentiator/agonist read-out; actives 0.45% (n = 220,000); activation, % at 3.6 µM; in the data active = activation above about 27%;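 note: cells stimulated with NPY near EC25 plus isoproterenol at EC100; 0% = vehicle plus submaximal agonist and 100% = vehicle plus saturating agonist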
Target sequence (P49146 whole entry, looked up): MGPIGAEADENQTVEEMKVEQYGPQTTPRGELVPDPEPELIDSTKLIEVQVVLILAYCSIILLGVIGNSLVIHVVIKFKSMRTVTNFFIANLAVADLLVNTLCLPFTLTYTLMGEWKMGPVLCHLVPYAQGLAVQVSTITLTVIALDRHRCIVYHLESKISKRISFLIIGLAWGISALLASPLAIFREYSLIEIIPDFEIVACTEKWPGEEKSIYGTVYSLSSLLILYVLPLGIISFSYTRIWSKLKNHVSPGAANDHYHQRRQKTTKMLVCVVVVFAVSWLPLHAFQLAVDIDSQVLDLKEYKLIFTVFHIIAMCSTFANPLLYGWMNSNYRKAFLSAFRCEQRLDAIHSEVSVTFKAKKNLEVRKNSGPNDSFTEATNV
NPY-Y1 PAM-ag = potentiators or agonists of human neuropeptide Y receptor Y1 | P25929 | NPY-Y1 expressing cells, potentiator/agonist activation | activation, % at 3.6 µM | actives 0.37% (n = 220,000) | AID 1304; in the data active = activation above about 33%, passing the limit was not always enough;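 note: cells stimulated with NPY at EC10 then isoproterenol at EC100; 0% = low agonist plus stimulus and 100% = saturating agonist plus stimulus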
NPY Y1 blocker = NPY-Y1 (human) receptor antagonism; P25929; HEK293-CNG Y1 cells, membrane potential fluorescence; NPY at EC95, then isoproterenol; inhibition, % at 3.6 µM; actives 1% (n = 200,000); AID 1040;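 active = inhibition above the campaign mean inhibition of all tested compounds plus 3 SD, cut at about 20% in these data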;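 note: 0% = DMSO wells given NPY plus isoproterenol and 100% = isoproterenol alone without NPY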
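Assay system: HEK293 cells with Y1 receptor plus CNG channel | Probe or stimulus: NPY (25 nM), isoproterenol (1 µM), Ro 20-1724 (25 µM) | Timing: Compound incubation 1 h at room temperature, readout 45 min post-stimulation | Measured by: Membrane-potential fluorescent dye readout | Benchmarks: High control isoproterenol alone, low control NPY with isoproterenol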
NPY-Y2 antag = blocks the human neuropeptide Y Y2 receptor; AID 793; actives 0.99% (n = 140,000); NPY-Y2 expressing cells, antagonist mode; inhibition, % at 2.7 µM;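 note: 0% = vehicle with agonist challenge and 100% = reference antagonist with challenge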
MT stabilizer = microtubule stabilization, imaging screen; HeLa tubulin immunostaining HCS, 24 h; share of cells brighter than vehicle mean+2SD; % tubulin-high responders, % at 10 µM; actives 0.83% (n = 200,000); AID 2205;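 active = plate Z-score above 3 for both tubulin-high and condensed-nucleus cell shares, with cell loss under 80%, at 10 µM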;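 note: anti alpha tubulin signal scored within the nucleus-defined area of each cell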
b-catenin transl = beta-catenin nuclear translocation modulation. HeLa beta-catenin nuclear translocation, immunofluorescence imaging. AID 1665. actives 0.3% (n = 190,000). nuclear translocation activity, % at 5 µM;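 active = nuclear translocation activity above 50% at 5 µM, with a well cell count of 50 or more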;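 note: per-cell ratio of nuclear to cytoplasmic median beta-catenin stain intensity; plate controls were DMSO negative control for no effect and GSK-3 inhibitor IX positive control for full effect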
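Test system: human HeLa cells, endogenous beta-catenin. Times: 24 h compound exposure, 37°C. Measured by: beta-catenin immunofluorescence imaging with DAPI.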
NPY-Y1 ant conf = confirmation of human neuropeptide Y receptor Y1 antagonists | shares compounds with NPY Y1 blocker | HEK293-CNG NPY-Y1, membrane potential fluorescence, cAMP; NPY challenge against isoproterenol-raised cAMP | inhibition, % at 3.6 µM | actives 21% (n = 1,200) | AID 1254; in the data active = inhibition above about 20%;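 note: 0% = vehicle with agonist plus stimulus and 100% = stimulus alone without agonist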
NPY2 antag ctr = human NPY-Y2 antagonism in NPY-Y1 counter-screen | shares compounds with NPY Y1 blocker | HEK293 NPY-Y2 CNG membrane potential fluorescence; cells given NPY, then isoproterenol | inhibition, % at 3.6 µM | actives 28% (n = 1,200) | AID 1255;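 note: 0% = DMSO with agonist challenge and 100% = reference antagonist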
Starred values were filed as active, the others as inactive. Shown are actives, neighbours in structure and some others; about 2.6% of the full set was active somewhere. Cut-off read from the data, not from the text of the source, unless noted: active = inhibition above about 17%; inactive = the rest.

Results for COc1ccccc1C(CCN(Cc1cccs1)C(C)=O)c1ccco1 (centres undefined) ?
NPY2 pot ag: -8; NPY-Y1 PAM-ag: 20; NPY Y1 blocker: -1; NPY-Y2 antag: 4; MT stabilizer: 3; b-catenin transl: 2

How did Cc1cccc(C(=O)Nc2cccc(OC(=O)c3cccc(C)c3)c2)c1 do in these assays?
NPY2 pot ag: -24; NPY-Y1 PAM-ag: -3; NPY Y1 blocker: 27*; NPY-Y2 antag: 17; MT stabilizer: 1; b-catenin transl: -1; NPY-Y1 ant conf: 17; NPY2 antag ctr: 11

Results for N#Cc1c(NC(=O)CSc2nc(N)cc(=O)[nH]2)sc2c1CCCC2 ?
NPY2 pot ag: -4; NPY-Y1 PAM-ag: 2; NPY Y1 blocker: 8; MT stabilizer: 2; b-catenin transl: 2

Results for Cc1ccc2nc(NC(=O)CNS(=O)(=O)c3ccc(Br)s3)sc2c1 ?
NPY2 pot ag: -19; NPY-Y1 PAM-ag: -42; NPY Y1 blocker: 20*; NPY-Y2 antag: 13; MT stabilizer: 3; b-catenin transl: -3; NPY-Y1 ant conf: 7; NPY2 antag ctr: 11

Results for CCCCn1nnc(NC(=O)c2ccc([N+](=O)[O-])cc2Cl)n1 ?
NPY2 pot ag: -28; NPY-Y1 PAM-ag: 7; b-catenin transl: -1

Results for COC(=O)c1ccc(Cn2cnc3c(cnn3-c3ccc(F)cc3)c2=O)o1 ?
NPY2 pot ag: -31; NPY-Y1 PAM-ag: -32; NPY Y1 blocker: 7; NPY-Y2 antag: 8; MT stabilizer: 6; b-catenin transl: -1

What do the screens show for `CCN1/C(=C/c2sc(-c3ccccc3C)c[n+]2C)Sc2ccccc21`?
NPY2 pot ag: 21; NPY-Y1 PAM-ag: -10; NPY Y1 blocker: 40*; MT stabilizer: 2; b-catenin transl: -1; NPY-Y1 ant conf: 28*; NPY2 antag ctr: 15

What do the screens show for `COCc1c(C)cc(C)c(/C=N/O)c1C`?
NPY2 pot ag: -1; NPY-Y1 PAM-ag: -5; NPY Y1 blocker: 0; NPY-Y2 antag: 1; MT stabilizer: 3; b-catenin transl: 2

Results for Nn1c(SCC(=O)Nc2ccc(S(=O)(=O)N3CCCC3)cc2)nnc1C(F)(F)F ?
NPY2 pot ag: 9; NPY-Y1 PAM-ag: -1; NPY Y1 blocker: -1; NPY-Y2 antag: 2; MT stabilizer: 3

Results for CN1CCC(N(C)CC(C)(C)NS(=O)(=O)c2ccccc2)CC1 ?
NPY2 pot ag: -1; NPY-Y1 PAM-ag: -8; b-catenin transl: -1

How did Cc1ccc(-n2cccn2)c(CN2CCCC(C(=O)c3ccc4c(c3)OCO4)C2)c1 (centres undefined) do in these assays?
NPY2 pot ag: -25; NPY-Y1 PAM-ag: -28; NPY Y1 blocker: 28*; MT stabilizer: 3; b-catenin transl: -4; NPY-Y1 ant conf: 24*; NPY2 antag ctr: 28*

How did CN(CCO)CCC(=O)NC1(C)CS(=O)(=O)CC1S(=O)(=O)O (centres undefined) do in these assays?
NPY2 pot ag: -8; NPY-Y1 PAM-ag: 23; b-catenin transl: 1

Results for CCn1c(SC(C)C(=O)OC)nnc1-c1c[nH]c2ccccc12 (centres undefined) ?
NPY2 pot ag: 5; NPY-Y1 PAM-ag: 15; NPY Y1 blocker: -4; NPY-Y2 antag: -1; MT stabilizer: 4

How did CCOc1ccccc1-c1nc(C(N)=O)c2[nH]c(=O)n(-c3cccc(C)c3)c2n1 do in these assays?
NPY2 pot ag: -5; NPY-Y1 PAM-ag: 4; NPY Y1 blocker: 24*; NPY-Y2 antag: 17; MT stabilizer: 4; b-catenin transl: 2; NPY-Y1 ant conf: 13; NPY2 antag ctr: 6

How did CC(C)CN1CCN(Cc2cccn2-c2ccc(Cl)cn2)CC1CCO (centres undefined) do in these assays?
NPY2 pot ag: -21; NPY-Y1 PAM-ag: -19; NPY Y1 blocker: 33*; MT stabilizer: 5; b-catenin transl: 1; NPY-Y1 ant conf: 8; NPY2 antag ctr: 8

Results for COc1ccc(CNCC(O)(c2ccc(F)cc2)c2ccc(F)cc2)cc1 ?
NPY2 pot ag: -4; NPY-Y1 PAM-ag: 1; NPY Y1 blocker: 32*; MT stabilizer: 1; b-catenin transl: -2; NPY-Y1 ant conf: 10; NPY2 antag ctr: 11

How did CCC(=O)N(CCC(Cc1ccccc1)c1ccc2c(c1)OCO2)Cc1ccccc1F (centres undefined) do in these assays?
NPY2 pot ag: -7; NPY-Y1 PAM-ag: -18; NPY Y1 blocker: 47*; NPY-Y2 antag: 16; MT stabilizer: 2; NPY-Y1 ant conf: 19; NPY2 antag ctr: 12

What do the screens show for `CCOC(=O)Nc1ccc(S(=O)(=O)N2CCOCC2)cc1`?
NPY2 pot ag: 12; NPY-Y1 PAM-ag: -10; NPY Y1 blocker: -4; NPY-Y2 antag: 1; MT stabilizer: 4; b-catenin transl: -1

How did CN1CCN(C(=O)C2CC(c3c(F)cccc3Cl)=NO2)CC1 (centres undefined) do in these assays?
NPY2 pot ag: 15; NPY-Y1 PAM-ag: 19; NPY Y1 blocker: 6; NPY-Y2 antag: 5; MT stabilizer: 1; b-catenin transl: 0

Results for Cc1cc(C)nc(SCc2ccc(C(=O)N/N=C/c3ccccc3C(=O)O)cc2)n1 ?
NPY2 pot ag: -22; NPY-Y1 PAM-ag: -15; NPY Y1 blocker: 30*; MT stabilizer: 1; b-catenin transl: 0; NPY-Y1 ant conf: 1; NPY2 antag ctr: 1

What do the screens show for `COc1ccc(Oc2ccc3c(C(F)(F)F)cc(C(F)(F)F)nc3n2)cc1`?
NPY2 pot ag: 6; NPY-Y1 PAM-ag: 9; NPY Y1 blocker: 11; NPY-Y2 antag: 1; MT stabilizer: 2; b-catenin transl: 1

How did CC(C)N1C/C(=C/c2cccnc2)C(=O)/C(=C/c2cccnc2)C1 do in these assays?
NPY2 pot ag: -4; NPY-Y1 PAM-ag: 5; NPY Y1 blocker: -1; NPY-Y2 antag: -1; MT stabilizer: 68; b-catenin transl: 12

What do the screens show for `COc1ccc(-n2cc(CNC3CCN(C)CC3)c(-c3cccc(F)c3)n2)cc1`?
NPY2 pot ag: -41; NPY-Y1 PAM-ag: -20; NPY Y1 blocker: 22*; MT stabilizer: 3; b-catenin transl: 1; NPY-Y1 ant conf: 17; NPY2 antag ctr: 24*

What do the screens show for `CC(C)Cn1c(=S)[nH]c2cc(Cl)ccc21`?
NPY2 pot ag: 0; NPY-Y1 PAM-ag: -7; NPY Y1 blocker: 8; MT stabilizer: 4; b-catenin transl: -2
